Source: PubChem (several laboratories)
EP2 modulator = EP2 receptor modulators, cAMP readout, primary screen, cell-based, HTRF cAMP, PGE2 stimulation; Prostaglandin E2 receptor EP2 subtype (Homo sapiens), P43116; EP2-expressing cells, cAMP HTRF FRET, PGE2 co-stimulation; induction, % at 25 µM; 0.83% of 260,000 active; AID 940, 2007;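 active = compounds whose cAMP rise, as percent of the full-agonist control response, exceeds 60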;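 note: rat C6 glioma line stably carrying human EP2 under a CMV promoter; the protocol text gives 20 µM as final concentration; 100% = response of wells given 1 µM PGE2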
NPY2 pot ag = NPY-Y2 potentiators or agonists, primary screen, cell-based. Neuropeptide Y receptor type 2 (Homo sapiens), P49146. cells expressing NPY-Y2, potentiator/agonist read-out. activation, % at 3.6 µM. 0.45% of 220,000 active; in the data active = activation above about 27%;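 note: cells stimulated with NPY near EC25 plus isoproterenol at EC100; 0% = vehicle plus submaximal agonist and 100% = vehicle plus saturating agonist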
NPY-Y1 antag = NPY-Y1 receptor antagonists, primary screen, cell-based. Neuropeptide Y receptor type 1 (Homo sapiens), P25929. HEK293-CNG Y1 cells, membrane potential fluorescence; NPY at EC95, then isoproterenol. inhibition, % at 3.6 µM. 1% of 200,000 active;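 active = inhibition above the campaign mean inhibition of all tested compounds plus 3 SD, cut at about 20% in these data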;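 note: 0% = DMSO wells given NPY plus isoproterenol and 100% = isoproterenol alone without NPY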
Target sequence (P25929 whole entry, looked up): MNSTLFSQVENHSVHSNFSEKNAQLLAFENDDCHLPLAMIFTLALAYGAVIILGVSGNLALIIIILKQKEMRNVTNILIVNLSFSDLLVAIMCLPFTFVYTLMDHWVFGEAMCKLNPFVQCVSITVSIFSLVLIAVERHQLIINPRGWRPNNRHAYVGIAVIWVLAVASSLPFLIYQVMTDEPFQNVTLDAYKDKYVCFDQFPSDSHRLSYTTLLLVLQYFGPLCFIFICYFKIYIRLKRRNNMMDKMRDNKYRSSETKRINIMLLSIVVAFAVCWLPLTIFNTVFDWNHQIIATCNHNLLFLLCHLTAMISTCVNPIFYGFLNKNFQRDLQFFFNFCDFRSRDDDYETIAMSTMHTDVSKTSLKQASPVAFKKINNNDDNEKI
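material = HEK293 cells with Y1 receptor plus CNG channel | also added = NPY 25 nM then isoproterenol 1 µM plus Ro 20-1724 25 µM | schedule = dye 3 h, compound 60 min room temperature, stimulation 45 min | measured by = membrane potential fluorescence | benchmarks = high control isoproterenol alone, low control NPY with isoproterenol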
NPY-Y2 antag = NPY-Y2 receptor antagonists, primary screen, cell-based. Neuropeptide Y receptor type 2 (Homo sapiens), P49146. NPY-Y2 expressing cells, antagonist mode. inhibition, % at 2.7 µM. 0.99% of 140,000 active; in the data active = inhibition above about 17%;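 note: 0% = vehicle with agonist challenge and 100% = reference antagonist with challenge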
NPY-Y1 PAM-ag = NPY-Y1 receptor potentiators or agonists, primary screen, cell-based; AID 1304, 2008; activation, % at 3.6 µM; 0.37% of 220,000 active; NPY-Y1 expressing cells, potentiator/agonist activation; Neuropeptide Y receptor type 1 (Homo sapiens), P25929; in the data active = activation above about 33%, passing the limit was not always enough;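 note: cells stimulated with NPY at EC10 then isoproterenol at EC100; 0% = low agonist plus stimulus and 100% = saturating agonist plus stimulus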
EP2 antag = human EP2 receptor antagonists, primary screen, TR-FRET cAMP, C6 glioma cells | Prostaglandin E2 receptor EP2 subtype (Homo sapiens), P43116 | inhibition, % at 25 µM | 0.52% of 260,000 active | C6 glioma cells expressing human EP2; cells stimulated with saturating PGE2;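 active = percent inhibition above 40 after rounding to a whole number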;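 note: rat C6 glioma host cells with rolipram phosphodiesterase inhibitor present; the protocol text gives 20 µM as final concentration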
Numbers without * were called inactive. A selection: hits, their analogues and other compounds. The true share with any hit is near 2.8%.

Screening Cc1ccc(C(=O)N2CCCc3ccccc32)c(F)c1F returned EP2 modulator 62* and EP2 antag 4.
For Cc1c(-c2nc(-c3ccc(C(C)(C)C)cc3)no2)n(C)oc1=O the results were EP2 modulator 72*, NPY2 pot ag -12, NPY-Y1 PAM-ag 1 and EP2 antag 7.
For O=C(c1ccc(-c2cc(Cl)ccc2Cl)o1)N1CCOCC1 the results were EP2 modulator -24, NPY2 pot ag -9, NPY-Y1 antag 20*, NPY-Y1 PAM-ag -12 and EP2 antag 6.
`CC1(C)Cc2c(sc3c2c(=N)n(Cc2ccco2)c(=O)n3Cc2ccc(Cl)cc2)CO1` gave EP2 modulator 61*, NPY2 pot ag 2, NPY-Y1 antag 5, NPY-Y2 antag 6, NPY-Y1 PAM-ag -13 and EP2 antag 13.
CC(=O)N1c2ccccc2C2(O)N=C(C)SC12 (stereo not drawn) was read as EP2 modulator -90, NPY2 pot ag 4, NPY-Y1 antag 6, NPY-Y2 antag -1, NPY-Y1 PAM-ag -14 and EP2 antag 42*.
Screening Cn1c(=O)[nH]c(=O)c2c1nc(NCCCO)n2CC(=O)c1ccccc1 returned EP2 modulator 12 and EP2 antag 8.
`CCCCCOc1ccc(CSC(=N)N)cc1[N+](=O)[O-]` gave EP2 modulator -28, NPY2 pot ag -1, NPY-Y1 antag 7, NPY-Y2 antag 8, NPY-Y1 PAM-ag 15 and EP2 antag 46*.
For CCc1ccc2[nH]c(=O)c(CN(CC3CCCO3)C(=S)NCc3ccccc3)cc2c1 (stereo not drawn) the results were EP2 modulator 66* and EP2 antag 12.
O=C(Cc1ccccc1F)N1CCC(n2nc(-c3ccco3)ccc2=O)CC1 was read as EP2 modulator -38.
CN1[C@@H](C(=O)NCc2ccccn2)C[C@@H](c2cccs2)NS1(=O)=O was read as EP2 modulator 85*.
For Cc1ccc(NC(=O)CSc2nnc3c4c5c(sc4ncn23)CCCC5)c(Br)c1 the results were EP2 modulator -7 and EP2 antag 12.
For CCc1cc2ccccc2nc1SCC(=O)Nc1ccccc1 the results were EP2 modulator 45 and EP2 antag 12.
For O=C(O)/C=C/c1cccc(NC(=O)c2ccccc2)c1 the results were EP2 modulator 93*, NPY2 pot ag -38, NPY-Y1 PAM-ag -18 and EP2 antag 7.
`COc1ccc2cc(C(c3nnnn3C3CCCC3)N3CCN(Cc4ccccc4)CC3)c(=O)[nH]c2c1` (stereo not drawn) gave EP2 modulator -8 and EP2 antag 8.
C/C(=N\Nc1ccc(C#N)cc1[N+](=O)[O-])c1ccc(O)cc1 was read as EP2 modulator -23, NPY2 pot ag 28, NPY-Y1 PAM-ag 37 and EP2 antag 6.
`O=c1oc2ccccc2c(O)c1/C=C1\C=Nc2ccccc21` gave EP2 modulator -55, NPY2 pot ag 6, NPY-Y1 antag 1, NPY-Y2 antag 5, NPY-Y1 PAM-ag 21 and EP2 antag 52*.
For CCC(C)OC(=O)C(C)n1cnc2sc3c(c2c1=O)CCC(C)C3 (stereo not drawn) the results were EP2 modulator 30 and EP2 antag 9.
For CC(C)(C)c1nc2ccccc2c2nn(CC(N)=O)c(=O)n12 the results were EP2 modulator -14 and EP2 antag 10.
COc1ccc(S(=O)(=O)N(CC(=O)NCc2ccncc2)c2ccccc2)cc1 was read as EP2 modulator -11 and EP2 antag 10.
`c1ccc(CN2CCN(c3nc(NCc4ccco4)c4ccccc4n3)CC2)cc1` gave EP2 modulator 10, NPY2 pot ag -16, NPY-Y1 antag 31*, NPY-Y2 antag 28*, NPY-Y1 PAM-ag -26 and EP2 antag 18.
`Cc1cc(C)c(S(=O)(=O)/N=C2/C=C(Sc3ncn[nH]3)C(=O)c3ccccc32)cc1C` gave EP2 modulator -80, NPY2 pot ag -3, NPY-Y1 antag -1, NPY-Y2 antag 1, NPY-Y1 PAM-ag -21 and EP2 antag 104*.
`O=C1[C@@H]2[C@H](C(=O)N1CN1CCSCC1)[C@H]1[C@@H]3C=C[C@@H]([C@@H]4C(=O)N(CN5CCSCC5)C(=O)[C@@H]34)[C@@H]21` gave EP2 modulator 15 and EP2 antag 45*.
Screening COc1ccc(Nc2nc(N3CCCCC3)c3ccccc3n2)cc1 returned EP2 modulator 18, NPY2 pot ag -2, NPY-Y1 antag 34*, NPY-Y2 antag 41*, NPY-Y1 PAM-ag -44 and EP2 antag 8.
Cc1c(NC(=O)/C(C#N)=C/c2ccc(-c3ccc(Cl)c(Cl)c3)o2)c(=O)n(-c2ccccc2)n1C was read as EP2 modulator 2, NPY2 pot ag -5, NPY-Y1 antag 4, NPY-Y2 antag 10, NPY-Y1 PAM-ag -6 and EP2 antag 6.
`COc1cc(C(=O)Nc2nc(-c3cccs3)cs2)cc(OC)c1OC` gave EP2 modulator -30, NPY2 pot ag -8, NPY-Y1 antag -3, NPY-Y2 antag 3, NPY-Y1 PAM-ag -20 and EP2 antag 87*.
`O=C(Cn1nc2c3ccccc3ncn2c1=O)N1CCCCCC1` gave EP2 modulator -15 and EP2 antag 5.
`CCC1Oc2ccc(C)cc2N(CC(=O)NCCCN2CCCCC2CC)C1=O` (stereo not drawn) gave EP2 modulator -9, NPY2 pot ag 4, NPY-Y1 antag -4, NPY-Y2 antag 2, NPY-Y1 PAM-ag -21 and EP2 antag 7.
COC(=O)CSc1nc(N)c2c3c(sc2n1)C(c1ccccc1)SC(c1ccccc1)C3 (stereo not drawn) was read as EP2 modulator -8, NPY2 pot ag 56*, NPY-Y1 antag -13, NPY-Y2 antag 0, NPY-Y1 PAM-ag 81* and EP2 antag 6.
CC(=O)c1sccc1NC(=O)c1ccccc1C(=O)O was read as EP2 modulator 85*, NPY2 pot ag -23, NPY-Y1 PAM-ag -27 and EP2 antag 14.
